From PubChem
TRPC4 PAM: allosterically enhances the mouse TRPC4 cation channel; HEK293 TRPC4beta/mu-opioid, DAMGO EC20, Fluo-4 Ca2+ flux; active compounds read high; AID 2227; hit rate 0.42% among 310,000; B-score at 10 µM;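 active = B-score of calcium response area above 5 SD of library B-scores, with initial fluorescence ratio within 5 SD of library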
TRPC4 agonist: TRPC4 (mouse) channel activation; Q9QUQ5; HEK293 TRPC4beta/mu-opioid, Fluo4 calcium fluorescence; active compounds read high; B-score at 10 µM; hit rate 0.49% among 310,000;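 active = B-score above 5 SD of library B-scores, and initial fluorescence ratio not above library mean plus 5 SD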;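 note: positive B-score marks a calcium rise read as TRPC4 activation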
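system = HEK293 cells stably co-expressing mouse TRPC4beta and mu-opioid receptor | schedule = Fluo4 dye loading 45 min at room temperature, 110 s recording | measure = B-scored integrated calcium fluorescence ratio | signal = Fluo4 calcium-sensitive dye fluorescence, kinetic, 1 Hz baseline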
TRPC4 inh: blocks the mouse TRPC4 cation channel | Q9QUQ5 | B-score at 10 µM | hit rate 0.39% among 300,000 | HEK293 TRPC4beta/mu-opioid, DAMGO-evoked Fluo4 calcium flux; active compounds read low | AID 2247;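 active = B-score over 3 SD under the library average, no early fluorescence shift, positive overall ratio signal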
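Test system – stable TRPC4beta/mu-opioid receptor HEK293 cells · Probe or stimulus – DAMGO, a submaximal dose followed by a maximal one · Dosing – one concentration per compound · Signal – Fluo4 calcium fluorescence by kinetic imaging, 5 s 1 Hz baseline · Evaluation – per-well B score of integrated baseline-normalized Fluo4 ratio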
TRPC6 inhibitor: inhibitors of mouse TRPC6 channel | Q61143 | HEK293-TRPC6, membrane potential dye, ACh-evoked depolarization; active compounds read low | B-score at 10 µM | hit rate 1.1% among 310,000;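 active = B-score under library mean minus 3 SD, initial fluorescence not abnormally high, positive integrated signal ratio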;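 note: B-score derived from integrated fluorescence ratio over the kinetic read; more negative B-score means stronger inhibition of depolarization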
Target sequence (Q61143 whole entry, looked up): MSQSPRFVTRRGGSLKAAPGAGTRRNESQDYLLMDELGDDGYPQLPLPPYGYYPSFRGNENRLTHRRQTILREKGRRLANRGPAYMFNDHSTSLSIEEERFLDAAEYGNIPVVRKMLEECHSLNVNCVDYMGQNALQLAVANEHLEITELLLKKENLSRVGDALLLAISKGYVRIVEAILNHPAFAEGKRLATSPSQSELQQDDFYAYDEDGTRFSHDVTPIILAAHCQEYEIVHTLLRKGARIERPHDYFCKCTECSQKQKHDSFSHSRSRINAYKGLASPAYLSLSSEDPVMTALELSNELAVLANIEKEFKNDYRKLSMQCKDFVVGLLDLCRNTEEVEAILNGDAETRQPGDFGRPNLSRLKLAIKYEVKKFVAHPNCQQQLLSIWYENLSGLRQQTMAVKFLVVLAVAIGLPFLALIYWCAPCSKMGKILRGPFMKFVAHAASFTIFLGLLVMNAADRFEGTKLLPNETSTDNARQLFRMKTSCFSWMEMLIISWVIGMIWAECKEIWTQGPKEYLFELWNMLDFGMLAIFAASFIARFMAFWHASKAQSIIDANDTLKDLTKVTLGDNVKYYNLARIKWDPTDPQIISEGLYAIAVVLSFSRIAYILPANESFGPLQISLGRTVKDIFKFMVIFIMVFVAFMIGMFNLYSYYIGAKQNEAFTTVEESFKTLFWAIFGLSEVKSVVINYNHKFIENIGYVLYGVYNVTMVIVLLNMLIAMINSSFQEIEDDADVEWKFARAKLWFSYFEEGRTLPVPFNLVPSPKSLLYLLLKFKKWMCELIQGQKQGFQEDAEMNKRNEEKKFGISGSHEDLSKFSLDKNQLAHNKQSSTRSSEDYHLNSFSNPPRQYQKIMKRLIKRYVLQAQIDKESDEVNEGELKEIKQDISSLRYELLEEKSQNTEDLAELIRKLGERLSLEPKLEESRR
TRPC6 activator: mouse TRPC6 channel activation. Q61143. HEK293-TRPC6 membrane potential dye fluorescence; active compounds read high. B-score at 10 µM. hit rate 0.13% among 310,000. AID 2550;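 active = B-score of the integrated fluorescence ratio above library mean plus 3 SD, and starting fluorescence ratio within library mean plus 5 SD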;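 note: higher score means more depolarization so channel activation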
Of the large screens only hits and unclear results are named; the others gave an inactive call. Rows were chosen to be rich in hits. Some 2.3% of all compounds tested hit in one or more screens of this group.

Cn1ncc(C#N)c1/N=C/N(Cc1ccccc1)Cc1ccccc1	TRPC4 PAM 16
Cc1ccc(C(=O)NCc2ccccn2)cc1Cl	TRPC4 PAM 10
COc1ccc2c(c1)NC(c1ccc(N(C)C)cc1)c1cccn1-2 (stereo not drawn)	none
Cc1c(O)ccc2c(O)c(NC(=O)c3ccc4c(c3)CCC(C)(C)O4)c(=O)oc12	none
Cc1cc(Br)cc2c1NC(=O)C2(c1c(C)n(C)n(-c2ccccc2)c1=O)c1c(C)n(C)n(-c2ccccc2)c1=O	none
O=C(OCC(=O)N1CCCc2ccccc21)c1ccc(C(F)(F)F)cc1	none
COc1ccc(C(=O)NC2CCN(CC(=O)NC3CCCCC3)CC2)cc1	TRPC4 inh -6
CN(C)CCn1c(=S)[nH]c2ccccc2c1=O	TRPC4 PAM 11
OCC1(Cc2ccccc2)CCCN(Cc2cnn(-c3ccccc3)c2)C1 (stereo not drawn)	TRPC4 inh -7
COc1cc(C2c3c(-c4ccccc4)n[nH]c3C(=O)N2c2ccccc2)ccc1O (stereo not drawn)	TRPC4 PAM 14
O=C(O)Cc1ccc(NS(=O)(=O)c2ccc3ccccc3c2)cc1	none
COc1ccc(-c2cn(-c3ccc(Cl)cc3)c3[n+]2CCCCC3)cc1	none
CCCC(=O)c1c[nH]c(C(=O)N2CCOCC2)c1	none
CN1CCCC(OC(=O)c2ccc(C#N)cc2)C1 (stereo not drawn)	none
COc1ccccc1C(CCNCc1ccc(N(C)C)cc1)c1ccc(OC(C)C)cc1 (stereo not drawn)	TRPC4 agonist 47
O=S(=O)(Nc1cccnc1)c1ccc(Br)c2ccccc12	none
COC(=O)C1CCN(Cc2cn(-c3ccccc3)nc2-c2ccc3c(c2)OCO3)CC1	TRPC4 agonist 83
CCOC(=O)c1c(NC(NC(C)=O)C(Cl)(Cl)Cl)sc2c1CCCC2 (stereo not drawn)	TRPC4 PAM 21
Cc1cc(C)c(S(=O)(=O)N2CCN(C)CC2)c(C)c1	TRPC4 PAM 21
Cc1c(C(=O)N/N=C/c2ccncc2)no[n+]1[O-]	none
COC(=O)c1ccc(/C=N/N2CCN(Cc3ccc(C)cc3C)CC2)cc1	TRPC4 PAM 16
CC(C)CC(=O)NNC(=O)C(C)C	none
Cc1cc(=O)oc2cc(N3C(=O)CC(Cc4ccccc4)C3=O)ccc12 (stereo not drawn)	TRPC4 PAM 13
O=C(CCCN1C(=O)c2cccc3cccc(c23)C1=O)N1CCN(c2ccc(F)cc2)CC1	none
Cc1ccc(NS(=O)(=O)c2ccc(C(=O)N3CC(C)CC(C)C3)cc2)cc1 (stereo not drawn)	TRPC4 agonist 104
CCCCCc1ccc(OCCOCCn2c[n+](C)c3ccccc32)c(CCCCC)c1	TRPC4 agonist 51
COC(=O)c1cccc(NC(=O)CC2NCCNC2=O)c1 (stereo not drawn)	none
CN(C)CCCN(C(=O)c1ccco1)c1nc2cc3c(cc2s1)OCO3	TRPC6 inhibitor -7.8
COc1cccc(CN2CCC(n3nccc3NC(=O)CCCc3ccccc3)CC2)c1	none
O=C(COc1ccc(F)cc1Br)N1CCN(S(=O)(=O)/C=C/c2ccccc2)CC1	TRPC4 PAM 12
CCN(CC)CCNC(=O)c1cn(CC)c2ccc(S(=O)(=O)N3CCOCC3)cc2c1=O	none
CC(O)(C#CCN1CCCCCC1)c1ccccc1 (stereo not drawn)	none
O=C(CBr)c1ccc([N+](=O)[O-])c(CS(=O)(=O)c2ccc(Cl)cc2)c1	none
Cc1cc(N/N=C/c2ccc(O)cc2)c2cccc(C)c2n1	none
CC(=O)C1=C(S(=O)(=O)c2ccc(C)cc2)CS(=O)(=O)C1	TRPC4 inh -7
Cc1cc(-c2sccc2C)nc(-n2cccc2)n1	TRPC4 inh -6
CC1=C(C(=O)NCCN2CCN(C)CC2)C2(CCC(C)CC2)OC1=O (stereo not drawn)	TRPC4 PAM 22
CN(C)CCCN(C(=O)c1ccc(C(=O)c2ccccc2)cc1)c1nc2ccc(F)cc2s1	TRPC4 agonist 121
O=C(COC(=O)Cn1cnc2ccccc2c1=O)Nc1ccccc1Sc1ccc(Cl)cc1	TRPC4 inh -5
CCc1sc(N(C(=O)Cc2ccccc2)c2ccccc2)nc1-c1ccccc1	none
COc1cccc(C(=O)NCC2(c3ccccc3)CCCC2)c1OC	none
Cc1c(OCC(=O)NC2CCN(Cc3ccccc3)CC2)ccc2c3c(c(=O)oc12)CCC3	TRPC4 PAM 11
Cc1ccnc(NCc2ccc(Cl)cc2)c1	none
CN1CCN(CCCNC(=O)CN2C(=O)COc3ccccc32)CC1	TRPC4 inh -6
Cc1onc(-c2ccccc2Cl)c1C(=O)NCc1nc(-c2ccc(C(F)(F)F)cc2)no1	none
CC(=O)N1c2ccccc2NC2=C(C(=O)CC(C)(C)C2)C1c1cccn1C (stereo not drawn)	none
O=c1oc2ccccc2c(N2CCCCC2)c1CN1CCCC1	none
O=C(C1CCC(CNS(=O)(=O)c2ccccc2)CC1)N1CCOCC1 (stereo not drawn)	none
Oc1ccc(C(c2nnnn2CCc2ccccc2)N2CCN(c3nc4ccccc4s3)CC2)cc1 (stereo not drawn)	TRPC4 agonist 77
CCOC(=O)Cn1c2c(c(=N)c3ccccc31)CCC2	none
O=C(c1ccc2c(=O)n3c(nc2c1)CCCCC3)N1CCN(c2ccccc2)CC1	none
CCOC(=O)C1(CCOC)CCN(Cc2ccccc2-c2ccco2)CC1	TRPC4 agonist 123
CCC(=O)N1CCc2cc(S(=O)(=O)N3CCN(c4cc(C)ccc4C)CC3)ccc21	none
CN(CCNC(=O)c1cn(C)c2ccc(S(=O)(=O)N(C)C)cc2c1=O)CCc1ccccc1	none
Fc1ccc(-c2cn(-c3ccccc3)c3[n+]2CCS3)cc1	none
CCCCCn1c(=O)[nH]c2cc(C(=O)NCCCN(C)Cc3ccccc3)ccc2c1=O	TRPC4 PAM 12
O=C([O-])c1cc(-c2ccccc2)cc(-c2ccccc2)[n+]1Cc1ccccc1	TRPC6 inhibitor -5.41
N#CCn1c(CCl)nc2ccccc2c1=O	none
COc1ccc(S(=O)(=O)NCCN2CCOCC2)c(C)c1C	none
CCc1cccc(C)c1NC(=S)NCC(c1cccnc1)N(C)C (stereo not drawn)	TRPC4 agonist 91
CC(C)n1c(NCc2ccccc2O)nc2ccccc21	TRPC4 inh -6
Cn1c(NCc2ccccc2O)nc2ccccc21	TRPC4 inh -6
COc1ccccc1C1CCN(c2cc(O)ccc2[N+](=O)[O-])CC1	TRPC4 PAM 13, TRPC4 inh -5
CCCn1c(CN2CCN(C(C)=O)CC2)nc2cc(S(=O)(=O)N(C)C)ccc21	none
CCN(CC)CCNC(=S)Nc1ccc2nc3n(c(=O)c2c1)CCCCC3	none
O=C(O)C1C2CCC(CC2)C1C(=O)N1CCN(Cc2ccc(F)cc2)CC1 (stereo not drawn)	TRPC4 agonist 87
CCOc1ccc(S(=O)(=O)N2CCN(CC(O)COc3cccc([N+](=O)[O-])c3)CC2)cc1 (stereo not drawn)	none
CCCN(CCC)CCCNC(=S)Nc1ccc2nc(N3CCN(C)CC3)cc(C)c2c1	TRPC4 PAM 13
